Experimental data taken from ChEMBL document CHEMBL1145518, “Potent immune-modulating and anticancer effects of NKT cell stimulatory glycolipids” (2007).
Calls of active or inactive are those of the source. The rule behind the calls is not given here.

What was measured:
Mus musculus [1] = assay: Increase in CD8/CD4 T cell ratio in BALB/c mouse at 2 ug, iv after 72 hrs by flow cytometry; format: functional, organism-based
Mus musculus [2] = assay: Induction of MCP1 secretion in BALB/c mouse serum at 2 ug, iv after 2 hrs relative to control; format: functional
Outline: (§1)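 BALB/c mice received an i.v. injection of 100 μl of glycolipid diluted to 20 μg/ml in saline from DMSO stock, with 1% DMSO as vehicle. Serum cytokines/chemokines were measured at 2 and 18 h after injection.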

Mus musculus [3] = assay: Induction of IL4 secretion in BALB/c mouse serum at 2 ug, iv after 2 hrs relative to control; format: functional; outline: as §1
[4] = Induction of IL3 secretion in human CD161+ CD3+ NKT cells at 10 ug/ml after 18 hrs relative to basal level; format: functional
Outline: (§2)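 Human Vα24i NKT cell lines were expanded for 10 days on irradiated (3,000 rad) autologous immature DCs with 10 units/ml IL-2. The cells (1 × 10^5) were cocultured with 5 × 10^4 irradiated immature CD14+ DCs plus glycolipid at 10 μg/ml. Supernatants were collected at 18 h and read on a 22-plex Luminex bead panel. Triplicates, mean ± SD.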

[5] = Induction of IL13 secretion in human CD161+ CD3+ NKT cells at 10 ug/ml after 18 hrs relative to basal level; format: functional; outline: as §2
NKT = assay: Stimulation of cell expansion of human invariant CD161+/ Valpha24+/ CD56+/ CD3+ NKT cells by flow cytometry method; format: functional, cell-based
Outline: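 CD56+ NK/NKT mixtures (2 × 10^6) were isolated from human leukopaks with anti-CD56 microbeads. They were cocultured with 4 × 10^5 autologous immature CD14+ DCs pulsed with glycolipid at 3 μg/ml, or with 0.3% DMSO, on day 2 for 18 h. Suspension cells were then transferred and kept in 100 units/ml IL-2 with fresh medium every 3 days. On day 9, CD161+/Vα24TCR+ cells were gated by flow cytometry and total Vα24i NKT cells counted. Triplicates, mean ± SD.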

Mus musculus [6] = assay: Activation of dendritic cells in BALB/c mouse at 2 ug, iv after 72 hrs by flow cytometry; format: functional, organism-based
Outline: (§3)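 BALB/c mice (n = 4/group) were given 100 μl of glycolipid at 20 μg/ml in saline i.v., or 100 μl of 1% DMSO. Spleens were harvested after 72 h and splenocyte subsets counted by flow cytometry: mature DCs as CD11c+/CD80+/CD86+, activated NK as U5A2-13Ag+/CD3−/CD69+, activated NKT as U5A2-13Ag+/CD3+/CD69+. Assays were run in duplicate, mean ± SD.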

Mus musculus [7] = assay: Activation of B cells in BALB/c mouse at 2 ug, iv after 72 hrs by flow cytometry; format: functional, organism-based
[8] = Promotion of maturation of human dendritic cells assessed as increase in CD40 expression at 3 ug/ml after 48 hrs; format: functional, cell-based; settings: Dendritic cell
Outline: (§4)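 Immature DCs were derived from leukopak CD14+ cells by 2 days in 300 units/ml GM-CSF plus 100 units/ml IL-4. DCs (2 × 10^6) were incubated with glycolipid at 3 μg/ml or vehicle for 48 h. Surface CD40, CD80, CD83, CD86 and HLA-DR were measured by flow cytometry as mean fluorescence intensity.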

[9] = Promotion of maturation of human dendritic cells assessed as increase in CD80 expression at 3 ug/ml after 48 hrs; format: functional, cell-based; settings: Dendritic cell; outline: as §4
[10] = Promotion of maturation of human dendritic cells assessed as increase in CD83 expression at 3 ug/ml after 48 hrs; format: functional, cell-based; settings: Dendritic cell; outline: as §4
[11] = Promotion of maturation of human dendritic cells assessed as increase in CD86 expression at 3 ug/ml after 48 hrs; format: functional, cell-based; settings: Dendritic cell; outline: as §4
[12] = Promotion of maturation of human dendritic cells assessed as increase in HLA-DR expression at 3 ug/ml after 48 hrs; format: functional, cell-based; settings: Dendritic cell; outline: as §4
Mus musculus [13] = assay: Activation of natural killer cells in BALB/c mouse at 2 ug, iv after 72 hrs by flow cytometry; format: functional, organism-based; outline: as §3
Mus musculus [14] = assay: Activation of NKT cells in BALB/c mouse at 2 ug, iv after 72 hrs by flow cytometry; format: functional, organism-based; outline: as §3

SMILES | Activity (Mus musculus [1]) | Activity (Mus musculus [2]) | Activity (Mus musculus [3]) | Activity [4] | Activity [5] | Activity (NKT) | Activity (Mus musculus [6]) | Activity (Mus musculus [7]) | Activity [8] | Activity [9] | Activity [10] | Activity [11] | Activity [12] | Activity (Mus musculus [13]) | Activity (Mus musculus [14])
CCCCCCCCCCCCCCCCCCCCCCCCCC(=O)N[C@@H](CO[C@H]1O[C@H](CO)[C@H](O)[C@H](O)[C@H]1O)[C@H](O)[C@H](O)CCCCCCCCCCCCCC [RGI-7000] | Active | 18.7 | 240 | 1.9 | 1.8 | Active | Active | Active |  |  |  |  |  |  | 
CCCCCCCCCCCCCCCCCCCCCCCCCC(=O)N[C@@H](CO[C@H]1O[C@H](CO)[C@H](O)[C@H](O)[C@H]1O)[C@H](O)[C@H](O)CCc1ccccc1 | Active | 32.9 | 115 | 1.7 | 2.3 |  | Active |  | Active | Active | Active | Active | Active | Active | Active
